Measurements as given in ChEMBL document CHEMBL1158601, “Discovery of a novel series of CXCR3 antagonists” (Bioorg Med Chem Lett, 2010).
≈ marks a conversion by molar mass, not a printed value. Calls of active or inactive are those of the source. The rule behind the calls is not given here.

Columns and labels:
[1] = system: Mus musculus; test: Clearance in mouse assessed as liver blood flow at 0.2 mg/kg, iv; type: ADME, organism-based; set-up: dose 0.2 mg/kg, route intravenous; conditions: in vivo
[2] = Clearance in mouse at 0.2 mg/kg, iv; type: ADME, organism-based; set-up: dose 0.2 mg/kg, route intravenous; conditions: in vivo
[3] = Aqueous solubility at pH 7.4; type: physicochemical; conditions: buffer
Method in brief: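 Aqueous solubility measured at pH 7.4.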

[4] = Bioavailability in mouse at 10 mg/kg, po; type: ADME, organism-based; conditions: in vivo
[5] = Intrinsic clearance in mouse liver microsomes assessed per mg of protein; type: ADME, Microsome
[6] = target: T1, C-X-C chemokine receptor type 5 (Homo sapiens) (UniProt P32302); test: Antagonist activity at human CXCR5 expressed in mouse L1.2 cells assessed as inhibition of CXCL13-induced chemotaxis up to 10 uM after 4 hrs; type: functional, cell-based
T1 sequence (whole entry): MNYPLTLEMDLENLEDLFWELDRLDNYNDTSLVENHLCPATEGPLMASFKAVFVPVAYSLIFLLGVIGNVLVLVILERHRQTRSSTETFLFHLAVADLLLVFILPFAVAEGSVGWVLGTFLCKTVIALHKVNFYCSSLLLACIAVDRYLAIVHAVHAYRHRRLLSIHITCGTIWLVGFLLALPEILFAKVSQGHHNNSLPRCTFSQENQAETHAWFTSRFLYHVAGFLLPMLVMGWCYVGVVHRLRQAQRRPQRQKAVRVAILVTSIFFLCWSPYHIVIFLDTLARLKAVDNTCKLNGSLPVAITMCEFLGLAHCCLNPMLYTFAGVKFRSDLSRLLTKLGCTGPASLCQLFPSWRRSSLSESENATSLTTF
Method in brief: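 Counter-screen chemotaxis: CXCR5-overexpressing L1.2 cells stimulated with CXCL13, test compounds up to 10 µM.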

[7] = Volume of distribution at steady state in mouse at 0.2 mg/kg, iv; type: ADME, organism-based; set-up: dose 0.2 mg/kg, route intravenous; conditions: in vivo, read-out: Vdss
[8] = Half life in mouse at 10 mg/kg, po; type: ADME, organism-based; set-up: dose 10 mg/kg, route oral; conditions: in vivo
[9] = Intrinsic clearance in rat liver microsomes assessed per mg of protein; type: ADME, Microsome
Method in brief: (§1)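 Intrinsic clearance from stability in human and rat liver microsomes, expressed as µL/min/mg protein.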

[10] = Intrinsic clearance in human liver microsomes assessed per mg of protein; type: ADME, Microsome; method in brief: as §1
[11] = target: T2, C-X-C chemokine receptor type 3 (Homo sapiens) (UniProt P49682); test: Antagonist activity at CXCR3 assessed as inhibition of ITAC-induced GTPgammaS binding; type: functional
T2 sequence (whole entry): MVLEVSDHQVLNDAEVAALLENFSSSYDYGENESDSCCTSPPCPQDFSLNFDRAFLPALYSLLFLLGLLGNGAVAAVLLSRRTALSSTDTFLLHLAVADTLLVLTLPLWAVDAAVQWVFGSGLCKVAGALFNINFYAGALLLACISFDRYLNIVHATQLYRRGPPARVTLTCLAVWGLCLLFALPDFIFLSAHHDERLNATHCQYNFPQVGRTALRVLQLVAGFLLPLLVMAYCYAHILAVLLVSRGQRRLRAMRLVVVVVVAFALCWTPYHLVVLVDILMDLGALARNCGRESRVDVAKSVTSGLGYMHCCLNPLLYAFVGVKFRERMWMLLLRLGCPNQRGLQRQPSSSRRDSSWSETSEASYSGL

[12] = target: T2, C-X-C chemokine receptor type 3 (Homo sapiens); test: Antagonist activity at human CXCR3 expressed in mouse L1.2 cells assessed as inhibition of ITAC-induced chemotaxis after 4 hrs; type: functional, cell-based
[13] = target: T2, C-X-C chemokine receptor type 3 (Homo sapiens); test: Antagonist activity at CXCR3 assessed as inhibition of IP10-induced GTPgammaS binding; type: functional
[14] = Chemical stability at pH 1; type: physicochemical; conditions: buffer
[15] = Nephelometric kinetic solubility in PBS; type: physicochemical
[16] = Apparent permeability across human Caco-2 cells; type: ADME, cell-based
[17] = target: T3, C-X-C chemokine receptor type 3 (Homo sapiens, UniProt P49682); test: Displacement of labeled ITAC from CXCR3
T3 sequence (P49682 whole entry): T2 sequence (whole entry)

[18] = Lipophilicity, log P of the compound; type: physicochemical; conditions: octanol/water
[19] = target: T3, C-X-C chemokine receptor type 3; test: Displacement of labeled IP10 from CXCR3

| Compound | solubility [3] [µM] | Activity [6] | microsomal CLint [9] [µL/min/mg] | microsomal CLint [10] [µL/min/mg] | other results |
| --- | --- | --- | --- | --- | --- |
| N#Cc1ccc(S(=O)(=O)N(Cc2ccc(-c3nnn[nH]3)c(F)c2)Cc2ccccc2F)cc1 | > 100 | inactive |  |  | Fraction of Liver Blood Flow [1]: 30%; clearance [2]: 28.3 mL/min/kg; bioavailability [4]: 83%; microsomal CLint [5]: 17 µL/min/mg; Vd [7]: 1 L/kg; half-life [8]: 1 h |
| O=S(=O)(c1ccc(Cl)cc1)N(Cc1ccc(-c2nnn[nH]2)cc1)Cc1cccc(Cl)c1 | > 100 | inactive |  |  |  |
| O=C(NCc1cccs1)c1ccc(CN(Cc2ccccc2)S(=O)(=O)c2ccc(Cl)cc2)cc1 | < 10 | inactive |  |  |  |
| O=S(=O)(c1ccc(Cl)cc1)N(CCc1cc2ccccc2cn1)Cc1ccc(-c2nnn[nH]2)cc1 | > 100 | inactive |  |  |  |
| CC(C)(C)c1nc(CCN(Cc2ccc(-c3nnn[nH]3)cc2)S(=O)(=O)c2ccc(Cl)cc2)no1 | > 100 | inactive |  |  |  |
| N#Cc1ccc(S(=O)(=O)N(Cc2ccc(C(=O)NCC3CC3)cc2)Cc2ccccn2)cc1 | < 10 | inactive |  |  |  |
| O=C(NC1(c2ccccc2)CC1)c1ccc(CN(Cc2ccccn2)S(=O)(=O)c2ccc(Cl)cc2)cc1 | < 10 | inactive | 1260 | 257 |  |
| CC(=O)Nc1cccc(/C(C)=N\NC(=O)c2ccc(CN(Cc3ccccc3)S(=O)(=O)c3ccc(Cl)cc3)cc2)c1 |  |  | 219 | 92 | Activity [11]: 128 nM; Activity [12]: 1810 nM; Activity [13]: 99 nM; Stability [14]: Unstable; solubility kinetic [15]: 11.9 µM (≈ 7.01 µg/mL); Papp [16]: 0.1 ×10⁻⁶ cm/s; Ki [17]: 211 nM; logP [18]: 4.8; Ki [19]: 348 nM |
| N#Cc1ccc(S(=O)(=O)N(Cc2ccc(-c3nnn[nH]3)cc2)Cc2ccccc2F)cc1 | > 100 | inactive | 67 |  |  |
| COc1ccc(S(=O)(=O)N(Cc2ccc(C(=O)NCC3CC3)cc2)Cc2cccnc2)cc1 | < 10 | inactive |  |  |  |
| O=C(NC[C@@H]1CCCO1)c1ccc(CN(Cc2ccccc2)S(=O)(=O)c2ccc(Cl)cc2)cc1 | < 10 | inactive | 1700 | 490 |  |
| O=S(=O)(c1ccc(Cl)cc1)N(Cc1ccc(Cl)cc1)Cc1ccc(-c2nnn[nH]2)cc1 | > 100 | inactive |  |  |  |
| O=C(O)c1ccc(CN(Cc2ccccn2)S(=O)(=O)c2ccc(Cl)cc2)cc1F |  | inactive |  |  |  |
| N#Cc1ccc(S(=O)(=O)N(Cc2ccc(-c3nnn[nH]3)cc2)Cc2ccccn2)cc1 | > 100 | inactive |  |  |  |
| O=C(NCC1CC1)c1ccc(CN(Cc2ccccc2)S(=O)(=O)c2ccc(Cl)cc2)cc1 | < 10 | inactive |  |  |  |
| O=C(NC1(c2ccccc2)CC1)c1ccc(CN(Cc2ccccc2)S(=O)(=O)c2ccc(Cl)cc2)cc1 | < 10 | inactive | 507 | 211 |  |
| O=C(NCC1CC1)c1ccc(CN(Cc2ccccc2F)S(=O)(=O)c2ccc(Cl)cc2)cc1 | < 10 | inactive |  |  |  |
| COc1ccc(S(=O)(=O)N(Cc2ccccc2)Cc2ccc(C(=O)O)cc2)cc1 |  | inactive |  |  |  |
| O=S(=O)(c1ccc(Cl)cc1)N(Cc1ccc(-c2nnn[nH]2)c(F)c1)Cc1ccccc1F | > 100 | inactive | 71 | < 10 |  |
| N#Cc1ccc(S(=O)(=O)N(Cc2ccc(C(=O)NC3(c4ccccc4)CC3)cc2)Cc2ccccn2)cc1 | < 10 | inactive | 474 | 435 |  |
